# Reference: ChEMBL document CHEMBL1152173, “Synthesis and in vitro evaluation of the antifungal activities of dihydropyrimidinones” (2008)
# Active and inactive are the calls of the source. The rule behind the calls is not given here.
# Columns and labels:
# Format in all cases: functional
# Trichoderma hamatum [1] = experiment: Antifungal activity against Trichoderma hamatum assessed as radial growth at 5% after 72 hrs by poison food technique of Flack relative to control
# Procedure, shortened: (§1)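 Acetone stock added to molten sterilized PDA to final 0.5–7%, plated in 90 mm dishes with compound-free plates as control. Each plate was inoculated with a 9 mm disc from a 4-day-old culture, incubated at 25 ± 1 °C, and colony diameter measured at 24 h intervals. % inhibition = (control − treatment)/control × 100; three replicates averaged.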
# Trichoderma hamatum [2] = experiment: Growth promotion of Trichoderma hamatum assessed as radial growth at 0.5% after 24 hrs by poison food technique of Flack relative to control
# Procedure, shortened: (§2)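 Growth increase in poisoned PDA plates (acetone stock, final 0.5 or 1%) against untreated control plates. Inoculum was a 9 mm mycelial disc from a 4-day-old culture, incubated at 25 ± 1 °C, with colony diameter read every 24 h. Where treated growth exceeded control, percentage increase over control was recorded; average of three replicates.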
# Aspergillus niger [3] = experiment: Antifungal activity against Aspergillus niger assessed as radial growth at 7% after 24 hrs by poison food technique of Flack
# Procedure, shortened: (§3)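 Poisoned-food assay on potato dextrose agar. Compound stock in acetone was added to molten sterilized PDA to a final 0.5, 1, 3, 5 or 7%, then 20 mL was poured per 90 mm plate. Each plate was inoculated with a 9 mm mycelial disc from a 4-day-old pure culture and incubated at 25 ± 1 °C. Colony diameter (mm) was read every 24 h; mean of three replicates.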
# Aspergillus niger [4] = experiment: Antifungal activity against Aspergillus niger assessed as radial growth at 5% after 24 hrs by poison food technique of Flack relative to control
# Trichoderma koningii [5] = experiment: Antifungal activity against Trichoderma koningii assessed as radial growth at 7% after 24 hrs by poison food technique of Flack
# Procedure, shortened: (§4)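 Poisoned-food method: acetone stock mixed into molten sterilized potato dextrose agar to final 0.5, 1, 3, 5 or 7%, poured into 90 mm plates. Plates were inoculated with a 9 mm mycelial disc from a 4-day-old pure culture and incubated at 25 ± 1 °C. Colony diameter (mm) was read every 24 h; mean of three replicates.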
# Aspergillus niger [6] = experiment: Antifungal activity against Aspergillus niger assessed as radial growth at 3% after 24 hrs by poison food technique of Flack; procedure, shortened: as §3
# Trichoderma koningii [7] = experiment: Antifungal activity against Trichoderma koningii assessed as radial growth at 5% after 24 hrs by poison food technique of Flack; procedure, shortened: as §4
# Trichoderma hamatum [8] = experiment: Growth promotion of Trichoderma hamatum assessed as radial growth at 0.5% after 48 hrs by poison food technique of Flack relative to control
# Trichoderma koningii [9] = experiment: Antifungal activity against Trichoderma koningii assessed as radial growth at 7% after 24 hrs by poison food technique of Flack relative to control; procedure, shortened: as §1
# Trichoderma hamatum [10] = experiment: Growth promotion of Trichoderma hamatum assessed as radial growth at 1% after 48 hrs by poison food technique of Flack relative to control
# Aspergillus niger [11] = experiment: Antifungal activity against Aspergillus niger assessed as radial growth at 0.5% after 48 hrs by poison food technique of Flack relative to control
# Trichoderma hamatum [12] = experiment: Growth promotion of Trichoderma hamatum assessed as radial growth at 1% after 24 hrs by poison food technique of Flack relative to control
# Aspergillus niger [13] = experiment: Antifungal activity against Aspergillus niger assessed as radial growth at 5% after 24 hrs by poison food technique of Flack; procedure, shortened: as §3
# Aspergillus niger [14] = experiment: Antifungal activity against Aspergillus niger assessed as radial growth at 7% after 48 hrs by poison food technique of Flack; procedure, shortened: as §3
# Aspergillus niger [15] = experiment: Antifungal activity against Aspergillus niger assessed as radial growth at 7% after 72 hrs by poison food technique of Flack; procedure, shortened: as §3
# Aspergillus niger [16] = experiment: Antifungal activity against Aspergillus niger
# Trichoderma koningii [17] = experiment: Growth promotion of Trichoderma koningii assessed as radial growth at 1% after 72 hrs by poison food technique of Flack relative to control
# Aspergillus niger [18] = experiment: Growth promotion of Aspergillus niger assessed as radial growth at 0.5% after 72 hrs by poison food technique of Flack relative to control; procedure, shortened: as §2
# Trichoderma hamatum [19] = experiment: Antifungal activity against Trichoderma hamatum assessed as radial growth at 5% after 48 hrs by poison food technique of Flack; procedure, shortened: as §4
# Trichoderma hamatum [20] = experiment: Antifungal activity against Trichoderma hamatum assessed as radial growth at 7% after 48 hrs by poison food technique of Flack; procedure, shortened: as §4
# Trichoderma koningii [21] = experiment: Growth promotion of Trichoderma koningii assessed as radial growth at 1% after 48 hrs by poison food technique of Flack relative to control
# Aspergillus niger [22] = experiment: Growth promotion of Aspergillus niger assessed as radial growth at 1% after 48 hrs by poison food technique of Flack relative to control; procedure, shortened: as §2
# Trichoderma hamatum [23] = experiment: Antifungal activity against Trichoderma hamatum assessed as radial growth at 5% after 24 hrs by poison food technique of Flack; procedure, shortened: as §4
# Aspergillus niger [24] = experiment: Growth promotion of Aspergillus niger assessed as radial growth at 0.5% after 48 hrs by poison food technique of Flack relative to control; procedure, shortened: as §2
# Aspergillus niger [25] = experiment: Growth promotion of Aspergillus niger assessed as radial growth at 0.5% after 24 hrs by poison food technique of Flack relative to control; procedure, shortened: as §2
# Aspergillus niger [26] = experiment: Growth promotion of Aspergillus niger assessed as radial growth at 1% after 72 hrs by poison food technique of Flack relative to control; procedure, shortened: as §2
# Trichoderma koningii [27] = experiment: Growth promotion of Trichoderma koningii assessed as radial growth at 0.5% after 72 hrs by poison food technique of Flack relative to control
# Aspergillus niger [28] = experiment: Antifungal activity against Aspergillus niger assessed as radial growth at 5% after 48 hrs by poison food technique of Flack; procedure, shortened: as §3
# Trichoderma koningii [29] = experiment: Growth promotion of Trichoderma koningii assessed as radial growth at 0.5% after 48 hrs by poison food technique of Flack relative to control
# Trichoderma koningii [30] = experiment: Growth promotion of Trichoderma koningii assessed as radial growth at 0.5% after 24 hrs by poison food technique of Flack relative to control
# Trichoderma hamatum [31] = experiment: Growth promotion of Trichoderma hamatum assessed as radial growth at 0.5% after 72 hrs by poison food technique of Flack relative to control
# Trichoderma koningii [32] = experiment: Antifungal activity against Trichoderma koningii assessed as radial growth at 3% after 24 hrs by poison food technique of Flack; procedure, shortened: as §4
# Trichoderma koningii [33] = experiment: Antifungal activity against Trichoderma koningii assessed as radial growth at 7% after 48 hrs by poison food technique of Flack; procedure, shortened: as §4
# Trichoderma koningii [34] = experiment: Antifungal activity against Trichoderma koningii assessed as radial growth at 5% after 48 hrs by poison food technique of Flack; procedure, shortened: as §4
# Trichoderma hamatum [35] = experiment: Antifungal activity against Trichoderma hamatum assessed as radial growth at 7% after 72 hrs by poison food technique of Flack; procedure, shortened: as §4
# Aspergillus niger [36] = experiment: Growth promotion of Aspergillus niger assessed as radial growth at 1% after 24 hrs by poison food technique of Flack relative to control; procedure, shortened: as §2
# Trichoderma koningii [37] = experiment: Growth promotion of Trichoderma koningii assessed as radial growth at 1% after 24 hrs by poison food technique of Flack relative to control
SMILES,inhibition (INH) (Trichoderma hamatum [1]) [%],Activity (Aspergillus niger [3]),inhibition (INH) (Aspergillus niger [4]) [%],Activity (Trichoderma koningii [5]),Activity (Trichoderma koningii [7]),inhibition (INH) (Trichoderma koningii [9]) [%],inhibition (INH) (Aspergillus niger [11]) [%],Activity (Aspergillus niger [14]),Activity (Aspergillus niger [15]),MIC (Aspergillus niger [16]) [µg/mL],Activity (Aspergillus niger [18]) [%],Activity (Trichoderma hamatum [20]),Activity (Trichoderma koningii [21]) [%],Activity (Aspergillus niger [22]) [%],Activity (Aspergillus niger [24]) [%],Activity (Aspergillus niger [25]) [%],Activity (Aspergillus niger [26]) [%],Activity (Trichoderma koningii [27]) [%],Activity (Trichoderma koningii [29]) [%],Activity (Trichoderma koningii [30]) [%],other results
CCOC(=O)C1=C(C)NC(=O)NC1c1ccc(N(C)C)cc1 (stereo not drawn),86.83,Active,100,Active,Active,100,41.66,Active,Active,0.35,–,–,–,–,–,–,–,–,–,–,Activity (Trichoderma hamatum [2]): 8.97%; Activity (Aspergillus niger [6]): Active; Activity (Trichoderma hamatum [8]): 3.3%; Activity (Trichoderma hamatum [10]): 1.5%; Activity (Trichoderma hamatum [12]): 3.15%; Activity (Aspergillus niger [13]): Active
CCOC(=O)C1=C(C)NC(=S)NC1c1ccc(N(C)C)cc1 (stereo not drawn),96.68,Active,100,Active,–,100,0,Active,Active,0.35,100,Active,18.21,86.6,103.2,60,92.07,2.7,18.75,15.38,Activity (Trichoderma koningii [17]): 1.35%; Activity (Trichoderma hamatum [19]): Active; Activity (Trichoderma hamatum [23]): Active; Activity (Aspergillus niger [28]): Active; Activity (Aspergillus niger [13]): Active
CCOC(=O)C1=C(C)NC(=S)NC1c1ccccc1O (stereo not drawn),97.52,–,62.46,Active,Active,100,0,–,–,0.025,93.61,Active,113.53,94.34,129.68,90.09,104.34,1.25,53.12,19.71,Activity (Trichoderma hamatum [19]): Active; Activity (Trichoderma hamatum [31]): 0.42%; Activity (Trichoderma hamatum [23]): Active
CCOC(=O)C1=C(C)NC(=O)NC1c1ccccc1 (stereo not drawn),93.2,Active,84.72,Active,Active,100,0,–,–,0.025,27.63,Active,–,13.37,64.39,19.44,7.76,–,–,–,Activity (Trichoderma koningii [32]): Active; Activity (Trichoderma hamatum [23]): Active; Activity (Trichoderma koningii [33]): Active; Activity (Trichoderma koningii [34]): Active; Activity (Trichoderma hamatum [35]): Active
CCOC(=O)C1=C(C)NC(=O)NC1c1ccccc1O (stereo not drawn),95.07,Active,40,Active,–,100,34.75,Active,–,0.025,–,Active,–,–,–,3.2,–,6.37,11.97,6.49,Activity (Trichoderma hamatum [2]): 5.68%; Activity (Aspergillus niger [36]): 7.4%; Activity (Trichoderma koningii [37]): 5.79%; Activity (Trichoderma hamatum [31]): 4.07%; Activity (Trichoderma hamatum [8]): 19.53%; Activity (Trichoderma koningii [33]): Active
CCOC(=O)C1=C(C)NC(=S)NC1c1ccccc1 (stereo not drawn),94.96,Active,33.33,–,–,91.34,0,Active,Active,0.35,106.06,Active,3.92,50,96.9,133,75.75,2.97,16.26,36.06,Activity (Trichoderma koningii [17]): 2.97%; Activity (Trichoderma koningii [37]): 26.94%
